NR2E3 ag-1 – agonists of human NR2E3 nuclear receptor | Q9Y5X4 | CHO-S Gal4-NCOR/VP16-NR2E3 two-hybrid, luciferase | inhibition of corepressor binding, % at 3.98 µM | hit rate 0.35% among 360,000;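 active means inhibition above the mean of all tested compounds plus 3 SD, cut at about 70% in these data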;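 further: higher means lower luciferase signal from less NR2E3 corepressor binding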
Target sequence (Q9Y5X4 whole entry, looked up, the tested form may be a part): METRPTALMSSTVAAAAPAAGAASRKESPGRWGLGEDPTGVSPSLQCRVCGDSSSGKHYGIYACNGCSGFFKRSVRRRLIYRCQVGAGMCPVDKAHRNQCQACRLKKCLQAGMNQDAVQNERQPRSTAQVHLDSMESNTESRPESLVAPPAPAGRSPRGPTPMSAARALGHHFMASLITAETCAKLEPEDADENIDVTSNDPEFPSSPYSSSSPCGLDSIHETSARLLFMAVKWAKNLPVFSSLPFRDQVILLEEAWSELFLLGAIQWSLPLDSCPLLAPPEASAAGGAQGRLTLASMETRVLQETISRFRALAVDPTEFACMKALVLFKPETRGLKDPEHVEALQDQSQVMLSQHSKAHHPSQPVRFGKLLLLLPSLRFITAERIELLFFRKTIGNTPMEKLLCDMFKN
COUP-TFII inh – blocks human COUP-TFII nuclear receptor; HEK293T NGFI-A luciferase reporter, luminescence; inhibition, % at 8.6 µM; AID 686940; P24468; hit rate 0.7% among 370,000;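 active means inhibition above a per-plate cutoff, mean inhibition of test wells between control levels plus 3 SD, cut at about 38% in these data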;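 further: cells cotransfected with COUP-TFII expression vector driving the NGFI-A reporter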
CHT block – inhibitors of human choline transporter CHT. B-score at 10 µM. CHT-expressing cells, membrane potential dye, choline response; hits give low values. Q9GZV3. hit rate 0.86% among 310,000;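 active means B-score over 3 SD under the library average, and starting fluorescence ratio not unusually high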;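 further: choline stimulus applied at its EC90 after an EC20 pre-addition; B-score computed on integrated fluorescence ratio after choline addition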
CHT PAM – allosteric activators of human choline transporter CHT; Q9GZV3; CHT-expressing cells, membrane potential dye, choline EC20; hits give high values; LV-AA mutant CHT in HEK293 cells; hit rate 0.49% among 310,000; B-score at 10 µM;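 active means initial fluorescence not abnormally high and integrated response B-score, plate-corrected, over 3 SD above library mean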
GalR3 antagonist – blocks the human galanin receptor 3; hit rate 0.44% among 360,000; inhibition, % at 3 µM; O60755; HEK293 GalR3-CNG cAMP membrane potential fluorescence; galR3 body fused to GalR1 C-terminus; AID 651719;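 active means inhibition above the screen-wide average plus 3 SD, cut at about 13% in these data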;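 further: forskolin and galanin both at EC90 stimulate the cells; cAMP rise reported by CNG channel membrane potential dye signal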
NR2E3 ag-2 – NR2E3 (human) agonism | Q9Y5X4 | GST-NR2E3/biotin-RetCOR TR-FRET, 1536-well | hit rate 0.12% among 320,000 | inhibition of corepressor binding, % at 4.78 µM;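 active means percent inhibition above the cutoff of mean plus 3 SD of all tested compounds, set per screening campaign, cut at about 20% in these data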
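Test system – NR2E3–RetCOR corepressor complex · Quantity – NR2E3 fusion 1.35 nM · Buffer or medium – Tris pH 7.5 · Incubation – Compound–protein incubation for 5 h at 4 °C · Technique – TR-FRET, Eu(K)-anti-GST donor, streptavidin-D2 acceptor, ex 340, em 617/671 nm · Evaluation – percent inhibition of 671/617 nm emission ratio versus biotin and DMSO controls · Plate – 1536-well format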
Gal4-VP16 ctr – VP16 inhibition counter-screen for COUP-TFII; shares compounds with COUP-TFII inh; HEK293 Gal4-VP16 luciferase reporter, luminescence; inhibition, % at 8.5 µM; hit rate 25% among 2,500; in the data active means inhibition above about 13%
COUP-TFII conf – confirmation of human COUP-TFII (NR2F2) inhibitors; shares compounds with COUP-TFII inh; HEK293 NGFI-A luciferase reporter, luminescence; inhibition, % at 8.5 µM; hit rate 45% among 2,500; AID 687008;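 active means mean inhibition over three repeats above a set limit taken from the earlier primary screen, cut at about 38% in these data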
Hits are given with their value; i = inactive; nt = no result shown. Compounds with a hit are over-represented: about 2.3% of the library has one in this group of screens.

SMILES	NR2E3 ag-1	COUP-TFII inh	CHT block	CHT PAM	GalR3 antagonist	NR2E3 ag-2	Gal4-VP16 ctr	COUP-TFII conf
O=c1c2cc3cccnc3nc2ncn1CCc1c[nH]c2ccccc12	nt	43.8	nt	nt	nt	nt	i	i
CC(=C\c1ccccc1)/C=C1/SC(=S)N(CCCC(=O)O)C1=O	i	38	i	i	i	nt	73	51
Cc1ccc(C(=O)OCC(=O)c2cc(C)n(CC3CCCO3)c2C)cc1 (stereo not given)	i	i	i	i	i	i	nt	nt
Cc1ccc2c(c1)C1CS(=O)(=O)N(CCc3ccccc3)C(=O)N1C2 (stereo not given)	nt	i	nt	nt	nt	nt	nt	nt
COc1cc(-n2c(C)nc3cc(C(=O)N4CCCC4)ccc32)cc(OC)c1OC	nt	i	nt	nt	nt	nt	nt	nt
c1ccc2cc3[nH]c(CNc4nc(N5CCOCC5)nc5c4ncn5-c4ccsc4)nc3cc2c1	nt	63.3	nt	nt	nt	nt	i	41.7
COc1ccc(/C=C/C(=O)Nc2ccccc2C(=O)O)cc1OC	i	60	i	i	i	i	i	i
Cc1ccc2cccc(S(=O)(=O)N3CCCc4ccccc43)c2n1	i	38.6	i	i	i	i	i	i
Cc1c(C=O)c2ccccc2n1CCOc1ccccc1F	i	45.0	i	i	i	i	i	i
O=[N+]([O-])c1ccc2nc(CNc3nc(N4CCOCC4)nc4c3ncn4-c3ccsc3)[nH]c2c1	nt	58.3	nt	nt	nt	nt	28.3	48.1
COc1cccc(/C=C2\CC3(OC(=O)c4ccco4)CCCN2C3)c1 (stereo not given)	nt	i	nt	nt	nt	nt	nt	nt
O=C(CSc1nnc(-c2cnccn2)n1-c1ccccc1)Nc1ccc2c(c1)OCCO2	nt	i	nt	nt	nt	nt	nt	nt
CCC(CC)NC(=O)O[C@H]1CC[C@@]23CCCN2C(=O)CCC[C@H]3[C@H]1C	nt	i	nt	nt	nt	nt	nt	nt
Cc1ccc(C(=O)Nc2cc(C(C)C)c(O)c(C(C)C)c2)cc1	i	45.9	i	i	i	i	i	i
CCOC(=O)[C@]12CCC=C1N(Cc1cccc3ccccc13)C(=O)[C@H](CC(=O)NCc1ccc(OC)c(OC)c1)C2	i	37	nt	nt	i	nt	i	i
Cc1nnc(C)n1/N=C/c1cc(Br)ccc1O	i	i	i	i	i	i	nt	nt
Cc1ccc(C)c(N2CCN(C(=O)CCS(=O)(=O)c3ccc4c(c3)NC(=O)CO4)CC2)c1	i	42.5	i	i	i	i	i	i
Cc1ccc(OCc2nnc(SCC(=O)Nc3ccc(S(N)(=O)=O)cc3)n2-c2ccc(Cl)cc2)cc1	nt	i	nt	nt	nt	nt	nt	nt
FC(F)(F)c1nc2ccccc2[nH]1	i	i	i	i	i	i	nt	nt
O=[N+]([O-])c1cccc2[nH]c(CNc3nc(N4CCOCC4)nc4c3ncn4-c3ccsc3)nc12	nt	66.7	nt	nt	nt	nt	25.2	40.8
Cc1cc(C)cc(C(=O)OCCN2CCN(C3CN(Cc4cn(Cc5ccccc5F)nn4)S(=O)(=O)C3)CC2)c1 (stereo not given)	nt	48.5	nt	nt	nt	nt	i	i
Cc1cccc(-n2ncc3c2CCCC3NC(=O)c2cccs2)c1C (stereo not given)	i	43.8	nt	nt	i	nt	i	i
O=C1CCCN2N=C(SCC(=O)Nc3cccc(C(F)(F)F)c3)SC2=N1	i	52.6	i	i	i	i	i	50.3
CCN(CC)CCCNc1cc2n(c(=O)n1)CCc1cc(OC)c(OC)cc1-2	i	i	i	i	i	i	nt	nt
Cc1cc(N2CCCC2)ccc1NC(=O)COc1cccc(C(F)(F)F)c1	i	40.0	i	i	i	i	i	i
SMILES	NR2E3 ag-1	COUP-TFII inh	CHT block	CHT PAM	GalR3 antagonist	NR2E3 ag-2	Gal4-VP16 ctr	COUP-TFII conf
CNc1nc(-c2ccc(OC)cc2)c(-c2ccc(OC)cc2)s1	i	40.8	i	i	i	i	i	i
Clc1ccccc1C1=Nn2c(nnc2-c2ccncc2)SC1	i	40	i	i	i	i	i	i
CN(C)c1ccc(/C=C/c2cc[n+]([O-])cc2)cc1	nt	nt	i	i	nt	i	nt	nt
Cc1cc(C)cc(NC(=O)c2ccc(CN3CCc4ccccc4C3)cc2)c1	i	i	i	i	i	i	nt	nt
O=[N+]([O-])c1ccc2nc(CN3CCCCC3)[nH]c2c1	i	i	i	i	i	i	nt	nt
Cc1cc(C)cc(C(=O)OCCN2CCN(C3CN(Cc4cn(Cc5ccc([N+](=O)[O-])cc5)nn4)S(=O)(=O)C3)CC2)c1 (stereo not given)	nt	i	nt	nt	nt	nt	nt	nt
COc1ccc(/C=C2/SC(=S)N(CCC(=O)O)C2=O)cc1	i	46	i	i	i	i	i	56
COC(=O)[C@]12C[C@H](CC(=O)N3CCCCC3)C(=O)N(Cc3ccccc3)C1=C[C@H](COCc1ccccc1)O[C@@H]2C	nt	i	nt	nt	nt	nt	nt	nt
COC(=O)[C@@]12CCCCC3=C1N(CCC3)C(=O)[C@H]2CC(=O)NCCCCc1ccccc1	nt	i	nt	nt	nt	nt	nt	nt
O=C(Nc1ccc(Cl)cn1)C1CCN(S(=O)(=O)c2cccs2)CC1	i	53	i	i	i	i	i	i
COc1cccc2c(NCc3ccccc3)nc(-n3c(N)nc4ccccc43)nc12	nt	100.4	nt	nt	nt	nt	48.6	i
Cc1ccc(S(=O)(=O)Nc2ccccc2-c2ccccc2NS(=O)(=O)c2ccc(C)cc2)cc1	i	i	i	i	i	i	nt	nt

Screening data as filed in PubChem.
